High-throughput results from PubChem.
Only some compounds are listed: those with a hit (about 2.7% of all), similar ones and a draw of the others.
FGF22 binding: shifts melting point of recombinant human FGF22 | recombinant FGF22 thermal shift, SYPRO orange fluorescence; percent of sucrose octasulfate shift, DMSO zero | activity (Tm shift, normalised), % at 9.99 µM | 340,000 compounds, 1.5% hits | AID 651658;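 active = mean Tm shift, scaled 0 neutral to 100 positive control, at about 1.3% or above, every replicate too, limit read from the data; inconclusive = no clear call, values can overlap the other calls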
Target sequence (Q9HCT0 whole entry, looked up): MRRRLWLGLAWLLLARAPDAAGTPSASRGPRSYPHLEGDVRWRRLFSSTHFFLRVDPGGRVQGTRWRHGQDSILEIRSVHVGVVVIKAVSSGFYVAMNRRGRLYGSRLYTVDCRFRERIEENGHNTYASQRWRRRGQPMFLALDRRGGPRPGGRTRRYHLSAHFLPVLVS
HIV Env fusion: HIV envelope-mediated fusion inhibition | HeLa-JRFL Env/CEM21 cell fusion, luciferase | inhibition, % at 12.3 µM | 360,000 compounds, 1.1% hits | AID 651610;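 active = mean replicate inhibition score of at least 50 and every replicate individually at or above 50; inconclusive = only one of the two criteria met; inactive = mean below 50 and not all replicates reaching 50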
E-sel inducer: E-selectin induction on HUVECs; P16581; 260,000 compounds, 0.37% hits; HUVEC E-selectin immunofluorescence imaging; normalized: neutral wells 0, TNF-alpha wells 100; activation, % at 7.58 µM; AID 686992;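 active = mean E-selectin-positive cell signal at least 10% of the positive control, reached in at least 60% of replicates, without over 20% cell loss; inconclusive = no rule given, readout overlaps actives, possibly toxicity-flagged; inactive = the rest, including those meeting only one limit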
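Material: HUVEC primary endothelial cells; Amount: 3,000 cells per well; Dosing: single concentration; Medium: EGM-2 growth medium on 0.1% gelatin-coated wells; Read-out basis: percent E-selectin-positive cells; Signal: immunofluorescence imaging; Control set: TNF-alpha, DMSO.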
CFTR F508del cor: correctors of CFTR F508del function in bronchial epithelial cells; 350,000 compounds, 0.36% hits; activity (quench increase), % at 7.58 µM; CFBE cells, YFP halide quenching; stimulated with forskolin plus potentiator P3; % fluorescence drop versus neutral controls;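 active = mean added fluorescence quench of at least 8% versus neutral control, with both replicates also reaching 8%; inconclusive = only one of the mean or replicate conditions met; inactive = mean below 8% and not both replicates reaching 8%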;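 note: cells transiently co-express mutant CFTR-F508del with the halide-sensitive YFP; corrector assay measuring rescue of mutant channel to the surface after 24 h compound exposure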
S100A4 inh HTS: S100A4-myosin IIA interaction inhibition | P26447 | S100A4/TAMRA-MyoIIA peptide fluorescence polarization | inhibition, % at 10.7 µM | 360,000 compounds, 0.14% hits | AID 652163;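 active = mean inhibition of at least 70% across replicates, with every replicate also reaching that level; inconclusive = mean inhibition reaches 70% but some replicates fall short; inactive = mean inhibition below 70%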
Target sequence (P26447 whole entry, looked up): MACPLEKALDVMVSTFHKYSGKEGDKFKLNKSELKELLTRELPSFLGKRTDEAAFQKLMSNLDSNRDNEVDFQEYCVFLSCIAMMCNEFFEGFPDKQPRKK
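Material: S100A4 monomer protein / Buffer or medium: 50 mM HEPES pH 7.2, 10 mM CaCl2, 100 mM KCl / Times: 5 min incubation before reading / Benchmarks: neutral control DMSO, positive control TFP / Reagent: labelled myosin peptide probe, 5 nM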
Large screens that a line does not name were inactive; [ ] = another dose, or the depositor's remark.

Cc1ccc(NC(=O)c2cccs2)cc1[N+](=O)[O-]	FGF22 binding 43.8 (no result: E-sel inducer)
O=C(O)CN1C(=O)c2ccc(Oc3cccc4c3C(=O)N(CC(=O)O)C4=O)cc2C1=O	none (no result: FGF22 binding, E-sel inducer, CFTR F508del cor, S100A4 inh HTS)
CCN(CC)CCn1c2c(c(SCC(=O)Nc3ccc(F)c(F)c3)nc1=O)CCC2	CFTR F508del cor 9.2 (no result: E-sel inducer)
Cc1cccc(CN2CCN(CC(=O)NCCCN3CCN(c4ccc(F)cc4)CC3)C2=O)c1	HIV Env fusion 59 (no result: FGF22 binding, E-sel inducer, CFTR F508del cor, S100A4 inh HTS)
C[C@H]1CN([C@@H](C)CO)C(=O)Cc2cc(NS(=O)(=O)c3ccc(F)cc3)ccc2O[C@H]1CN(C)Cc1ccc(C(=O)O)cc1	none
Cc1c2ccncc2cc2c1[nH]c1ccccc12	CFTR F508del cor 11.6
Cc1nc2scc(C)n2c(=O)c1S(=O)(=O)Nc1ccc(OC(F)(F)F)cc1	HIV Env fusion 55.2 (no result: E-sel inducer)
CO[C@H]1CN(C)C(=O)c2cc(NC(=O)NC(C)C)ccc2OC[C@@H](C)N(C)C[C@@H]1C	none (no result: HIV Env fusion)
C[C@H](CO)N1C[C@H](C)[C@H](CN(C)S(C)(=O)=O)Oc2ccc(NC(=O)Nc3ccc4c(c3)OCO4)cc2C1=O	none (no result: HIV Env fusion, E-sel inducer)
C[C@@H]1CN([C@@H](C)CO)C(=O)c2cc(NC(=O)NC3CCCCC3)ccc2O[C@@H]1CN(C)S(=O)(=O)c1ccc(Cl)cc1	E-sel inducer 27 (no result: HIV Env fusion)
CC(C)(C)C(=O)/C=c1\s/c(=C\c2ccc(-c3ccc([N+](=O)[O-])cc3)o2)c(=O)n1CC(=O)NC(N)=O	FGF22 binding 43.9
COc1ccc2c3c(n(C)c2c1)[C@H](CO)N(CC1CC1)CC31CCN(C(=O)Nc2ccc(F)cc2F)CC1	none (no result: HIV Env fusion, S100A4 inh HTS)
C[C@H]1CN([C@@H](C)CO)C(=O)c2cc(C#Cc3ccccc3F)cnc2O[C@@H]1CN(C)C	none
COc1cccc(S(=O)(=O)N[C@@H]2CC[C@H](CC(=O)NCc3ccncc3)O[C@@H]2CO)c1	HIV Env fusion 56[16.7 µM]
N#C[C@@H]1[C@@H](c2ccc(C#CC3CCCCC3)cc2)[C@H](CO)N1C(=O)Nc1ccc(F)cc1	none (no result: FGF22 binding, HIV Env fusion)
CNC[C@H]1OCCCC[C@H](C)Oc2ccc(NC(=O)Nc3ccc(OC)cc3)cc2C(=O)N([C@H](C)CO)C[C@@H]1C	none
CCn1c(C(C)NC(C)=O)nc2ccccc21 (configuration not stated)	none
CCCC(=O)N(Cc1cc(=O)[nH]c2ccccc12)c1cccc(C)c1	none
N#C[C@H]1[C@H](c2ccc(C3=CCCCC3)cc2)[C@@H](CO)N1C(=O)NC1CCCCC1	CFTR F508del cor 10
Cc1ccc(CNc2ncnc3cc(Cl)ccc23)cc1	none
COc1ccc2c3c(n(C)c2c1)[C@H](CO)N(S(=O)(=O)c1ccccc1)CC31CCN(C)CC1	none
C[C@@H]1CCCCO[C@H](CN(C)C(=O)CCCN(C)C)[C@H](C)CN([C@@H](C)CO)C(=O)c2cc(NC(=O)c3ccccc3)ccc2O1	none
C[C@@H]1CN([C@@H](C)CO)C(=O)c2cc(C3=CCCC3)cnc2O[C@@H]1CN(C)C(=O)c1ccccn1	none
N#C[C@H]1[C@@H](c2ccc(-c3ccccc3)cc2)[C@@H](CO)N1S(=O)(=O)Cc1ccccc1	HIV Env fusion 62[16.7 µM]
N#C[C@H]1[C@H](c2ccc(C#CC3CCCC3)cc2)[C@@H](CO)N1C(=O)Nc1ccc(F)cc1	HIV Env fusion 56[16.7 µM]
Clc1ccc(CNc2ncnc3[nH]ncc23)c(Cl)c1	FGF22 binding 43 (no result: HIV Env fusion)
Cc1cccc(OCC(=O)NCC(=O)N/N=C/c2ccc(O)cc2O)c1	none
O=C(NNC(=O)c1cccc2ccccc12)c1cccc(F)c1	FGF22 binding 43 (no result: HIV Env fusion)
Cc1ccc(OCC(O)CNC(C)c2ccccc2)cc1C (configuration not stated)	HIV Env fusion 59.6 (no result: E-sel inducer)
O=C(NCc1ccco1)c1ccc(Cn2c(=O)c3ccccc3n(Cc3cccc(Cl)c3)c2=O)cc1	HIV Env fusion 89 (no result: FGF22 binding, E-sel inducer, CFTR F508del cor, S100A4 inh HTS)
Cc1ccc(-c2ccc3c(c2)O[C@H](CN(C)Cc2ccccn2)[C@@H](C)CN([C@@H](C)CO)S3(=O)=O)cc1	CFTR F508del cor 12
CC(=O)N(C)c1ccc(NC(=O)C(Sc2ccccc2)c2ccccc2)cc1 (configuration not stated)	none (no result: FGF22 binding)
